Screens (PubChem BioAssay)
An excerpt weighted towards active compounds, which were near 1.8% of everything screened.
SKN-1 block – inhibitors of C. elegans SKN-1. C. elegans VP596 Pgst-4::GFP/RFP ratio, acrylamide-induced, 24 h. inhibition, % at 21.8 µM. 360,000 tested, 0.49% active;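 active = interference check ratio from 0.5 to 1.5 plus GFP to RFP signal ratio inhibition reaching or exceeding a fixed threshold, cut at about 30% in these data, passing the limit was not always enough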
PABP1 MLLE inh – blocks PAM2 peptide binding to the PABP1 MLLE domain; P11940; GST-MLLE / FITC-PAM2 fluorescence polarization; inhibition, % at 20 µM; 360,000 tested, 0.36% active; AID 588489; in the data active = inhibition above about 35%, passing the limit was not always enough;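 also: plate controls were DMSO wells with GST-MLLE for no effect and wells lacking GST-MLLE protein for full effect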
Target sequence (P11940 whole entry, looked up, the tested form may be a part): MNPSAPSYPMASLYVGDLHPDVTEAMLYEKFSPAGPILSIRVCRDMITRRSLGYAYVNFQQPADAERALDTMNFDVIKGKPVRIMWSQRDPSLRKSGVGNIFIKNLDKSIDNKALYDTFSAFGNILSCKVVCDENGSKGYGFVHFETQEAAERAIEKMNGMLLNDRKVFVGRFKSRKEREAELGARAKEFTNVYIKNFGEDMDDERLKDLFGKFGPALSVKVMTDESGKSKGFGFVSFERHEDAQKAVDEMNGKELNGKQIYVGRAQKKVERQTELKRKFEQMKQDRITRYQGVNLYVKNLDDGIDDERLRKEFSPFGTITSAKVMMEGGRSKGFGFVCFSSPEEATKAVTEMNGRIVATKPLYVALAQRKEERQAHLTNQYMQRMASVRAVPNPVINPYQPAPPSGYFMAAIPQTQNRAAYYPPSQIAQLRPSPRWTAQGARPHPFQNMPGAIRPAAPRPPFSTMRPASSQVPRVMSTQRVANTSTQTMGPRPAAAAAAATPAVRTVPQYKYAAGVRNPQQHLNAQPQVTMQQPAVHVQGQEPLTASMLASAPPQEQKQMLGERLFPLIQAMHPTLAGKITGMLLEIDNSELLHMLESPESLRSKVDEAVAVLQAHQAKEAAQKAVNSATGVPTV
eIF4H inh – inhibitors of RNA binding by human eIF4H; Q15056; eIF4H fluorescence polarization binding assay; inhibition, % at 35 µM; 290,000 tested, 0.94% active;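 also: calls also rest on retests at 20 µM and on dose response follow-up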
MT1-MMP act inh – inhibitors of human MT1-MMP activation; P50281; HT1080 RFP-PRO-GFP cells, GFP/RFP ratio fluorescence, overnight; percent of plate control window, DMSO zero; GFP/RFP ratio change, % at 20 µM; 360,000 tested, 0.061% active; AID 651647;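 active = GFP/RFP ratio change of at least 30% with cell ATP level not reduced by more than half and red fluorescence within 50% of control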
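Test system: HT1080 cells expressing an RFP-PRO-GFP fluorescent reporter construct / Compound dosing: single-point 20 µM compound, 1% DMSO / Schedule: cells overnight before dosing, compound overnight, 37 °C, 5% CO2 / Evaluation: GFP/RFP fluorescence ratio / Control set: DMSO and RFP-L50D-GFP cell wells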
PABP polyA inh – PABP-poly(A) binding inhibition. P11940. PABP-poly(A) RNA binding, fluorescence polarization. calls only at 35 µM. 290,000 tested, 1% active;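 also: calls also rest on retests at 20 µM and on dose response follow-up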
* = called active by the depositor; i = inactive; ? = inconclusive; . = not tested or not shown; + = active, no number. Unless noted, no rule for the calls is given here.

SMILES | SKN-1 block | PABP1 MLLE inh | eIF4H inh | MT1-MMP act inh | PABP polyA inh
CCC(C)C(=O)N1c2ccccc2C(=C2SC(C(=O)OC)=C(C(=O)OC)S2)C(=S)C1(C)C (stereo unspecified) | 1.5 | 46.0* | -8.2 | 11.4 | i
S=C(N/N=C/c1ccccc1Cl)Nc1ccccc1 | 4.7 | 18.9 | 2.6 | 0.5 | i
Cc1ccc(OCC(=O)c2cc(C)n(C)c2C)c([N+](=O)[O-])n1 | 4.6 | -1.4 | 76.4* | -6.4 | i
COc1ncnc2c1ncn2CCCNCC(C)c1ccccc1 (stereo unspecified) | -3.8 | 22.6 | . | 8.1 | .
Cc1ccc(OCCC(=O)O)cc1 | 10.4 | 1.2 | ? | 3.7 | +
CCN1CCN(C(c2ccc(C(F)(F)F)cc2)c2ccc3cccnc3c2O)CC1 (stereo unspecified) | -6.5 | 40.6* | 4.2 | 6.5 | i
C[C@@H]1CCCCO[C@@H](CN(C)C(=O)Cc2ccccc2)[C@@H](C)CN([C@H](C)CO)C(=O)c2cc(NC(=O)C3CCCCC3)ccc2O1 | -7.3 | -5.9 | . | -0.7 | .
O=C(CSc1nccc(=O)[nH]1)N1CCCc2ccccc21 | 2.4 | 38.1* | -6.3 | -5.1 | i
Cc1ccc(C2(c3ccccc3)NC(=O)N(CC(=O)NC3CCS(=O)(=O)C3)C2=O)cc1C (stereo unspecified) | 3.5 | -26.1 | . | -1.3 | .
S=c1[nH]nc(-c2ccc(Cl)cc2)n1/N=C/C=C/c1ccco1 | 11.7 | -11.3 | 82.8* | 1.8 | +
CCn1c(CN2CCC(C)CC2)nc2cc(S(=O)(=O)N3CCCCC3)ccc21 | -7.1 | 5.2 | . | 0.2 | .
Nc1nc(N=Nc2ccc(O)cc2)cc(=O)[nH]1 | 5.7 | 51.6* | . | -8.7 | .
CCCCCOC(=O)c1ccc(NC(=O)c2ccco2)cc1 | 70.7* | -4.3 | -5.8 | -0.9 | i
COc1ccccc1C(=O)Nc1nnc([C@@H]2C[C@H](O)[C@@H](CO)O2)s1 | 18.9 | 4.0 | . | -0.6 | .
CC1(C)CCCN(C(=O)c2coc(=O)c(Br)c2)C1 | 5.4 | 6.2 | 89.2* | -6.2 | +
O=c1c2ccccc2ncn1-c1cccc(Cl)c1 | 16.1 | 1.2 | 6.4 | -0.2 | i
CCOC(=S)N/C(=N\S(C)(=O)=O)c1ccccc1 | 1.6 | 38.6* | -8.1 | 1.8 | i
COc1ccc(C(C)(C)C)cc1NC(=S)NCCN1CCOCC1 | -2.5 | 5.3 | -1.7 | 12.8 | +
O=C(Cc1cccc2ccccc12)NC(NC(=S)Nc1ccccc1Cl)C(Cl)(Cl)Cl (stereo unspecified) | 20.7 | 45.9* | -7.1 | -9.7 | i
CCOc1ccccc1NC(=O)c1cccc(N2C(=O)CCC2=O)c1 | 8.9 | 8.4 | -0.4 | 1.6 | i
CCN(CC)CCN1C(=O)C(=O)/C(=C(/O)c2cnn(-c3ccccc3)c2C)C1c1ccc(C)o1 (stereo unspecified) | 45.8* | 4.6 | 3.4 | -3.3 | i
COc1cc(C2CC(=O)Oc3c2c(=O)n(C)c2ccccc32)cc(OC)c1OC (stereo unspecified) | 3.7 | -9.0 | -8.6 | -2.5 | i
COc1ccccc1N(CC(=O)Nc1ccc(Br)cc1F)S(=O)(=O)c1cccs1 | -4.8 | -28.3 | . | -6.0 | .
O=C1/C(=C\c2ccc(O)c(O)c2)C(c2ccccc2)=NN1c1ccccc1 | 1.3 | -34.2 | 89.8 | 4.8 | +
C=CCSC1=N/C(=C\c2cc(OC)c3c(c2)OCO3)C(=O)S1 | -4.7 | -15.2 | 57.4* | -3.2 | i
SMILES | SKN-1 block | PABP1 MLLE inh | eIF4H inh | MT1-MMP act inh | PABP polyA inh
CN(C)S(=O)(=O)c1ccc(N2CCCC2)c(C(=O)Nc2nc3ccccc3s2)c1 | 12.2 | -11.0 | -2.0 | 6.0 | i
O=C(N/N=C/c1cccc(F)c1)c1cc(-c2ccco2)nc2ccccc12 | 26.3 | -18.2 | 83.8* | -12.1 | +
S=C(Nc1ccccc1)Nc1nc2ccccc2n1CCOc1ccc(Cl)cc1 | 58.9* | 25.2 | 6.3 | 8.7 | i
N#C/C(=C(/O)CCl)c1nc2ccccc2[nH]1 | 8.7 | -15.3 | ? | -5.2 | +
CC(=O)N(Cc1cc2ccccc2[nH]c1=O)c1ccc(C)cc1 | 3.7 | -7.8 | -1.9 | -1.0 | i
COc1cc(C(=S)N2CCN(c3ccccc3Cl)CC2)cc(O)c1O | 6.0 | 42.4* | 31.8 | -0.5 | i
O=[N+]([O-])c1ccc(CSc2ccc(S(=O)(=O)N3CCCC3)cn2)cc1 | -4.5 | 32.4 | . | -3.5 | .
O=C(Cc1cccc(NC(=O)C2CCCN(C(=O)C3CC3)C2)c1)Nc1ccc(C(=O)N2CCOCC2)cc1 (stereo unspecified) | 13.7 | 7.4 | . | 4.8 | .
CN1CCc2c(C#N)c(N3CCCCC3)nc(NCc3ccccc3)c2C1 | 26.3 | 47.3 | 73.6* | -21.2 | +
C[C@@H]1CN([C@H](C)CO)C(=O)CCCn2nncc2CO[C@H]1CN(C)C(=O)NC1CCCCC1 | -15.9 | -16.8 | . | -1.0 | .
N#Cc1c(N2CCN(c3ccc([N+](=O)[O-])cc3)CC2)[n+](=O)c2ccc(Cl)cc2n1[O-] | 13.2 | 97.7 | . | -32.6 | .
O=C(COC(=O)CCC(=O)N1CCOCC1)Nc1ccc(Br)cc1Br | -8.9 | 2.1 | . | -2.1 | .
O=C1/C(=C/c2ccco2)N=C(N2CCCCC2)N1c1ccccc1 | 10.7 | -4.7 | 87.8* | -8.8 | +
CCN(CC)c1ccc(C(=C2C=CC(=[N+](CC)CC)C=C2)c2ccccc2)cc1 | -54.4 | 15.4 | . | -34.4 | .
Cc1ccc(N2C(=O)C3C4C=CC(CNC(=S)Nc5cccc(Cl)c5)(O4)C3C2=O)cc1 (stereo unspecified) | 0.2 | 40.7* | 4.3 | 8.6 | i
COc1ccc(N=C2SC(CC(=O)Nc3ccccc3)C(=O)N2CC2CCCO2)cc1 (stereo unspecified) | -3.5 | 2.2 | -4.8 | 8.2 | i
CC(=O)[C@@H]1[C@@H]2C(=O)N(Cc3ccccc3)C(=O)[C@@H]2C2c3ccccc3C=CN21 (stereo partly specified) | -0.9 | 53.3 | 95.9* | -54.4 | +
Cc1ccc(S(=O)(=O)N2CCCCC2)cc1NC(=O)c1ccc2c(c1)OCO2 | -2.9 | 13.0 | 3.9 | 3.2 | i
CCN(C1CCS(=O)(=O)C1)S(=O)(=O)c1ccc(Cl)s1 (stereo unspecified) | 18.6 | 8.4 | . | 0.8 | .
CCc1cc(=O)oc2cc(OC(=O)CN3C(=O)NC4(CCCC4)C3=O)ccc12 | -12.9 | 7.1 | -6.6 | -12.4 | i
CCOC(=O)[C@H]1[C@H]2COc3ccc(Cl)cc3[C@@H]2N2C(=O)c3ccc(Cl)cc3NC(=O)[C@@]12C | -6.2 | 0.8 | . | -21.3 | .
c1ccc(-c2ccc(-c3ccncn3)cc2)cc1 | 55.6* | 0.2 | . | 0.5 | .
Fc1ccc(-c2cc(-c3cccs3)cc(-c3ccccc3)n2)cc1 | -5.5 | 7.0 | -0.8 | 1.0 | i
C[C@H](CO)N1C[C@H](C)[C@H](CN(C)C(=O)Nc2ccccc2)OCc2cnnn2CCCC1=O | -0.2 | 7.8 | . | 0.8 | .
